# Source: PubChem BioAssay (several laboratories)
# Sampled rows, rich in hits. Any-hit rate of the full collection: about 1.3%.
# HKDC1 inh: blocks human hexokinase HKDC1 activity. inhibition, % at 20 µM. hit rate 0.16% among 340,000. AID 493160. Q2TB90. recombinant HKDC1, G6PDH/diaphorase resazurin coupled fluorescence;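 active means inhibition above about 35% when tested at 20 µM, limit read from the data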
# Target sequence (Q2TB90 whole entry, looked up): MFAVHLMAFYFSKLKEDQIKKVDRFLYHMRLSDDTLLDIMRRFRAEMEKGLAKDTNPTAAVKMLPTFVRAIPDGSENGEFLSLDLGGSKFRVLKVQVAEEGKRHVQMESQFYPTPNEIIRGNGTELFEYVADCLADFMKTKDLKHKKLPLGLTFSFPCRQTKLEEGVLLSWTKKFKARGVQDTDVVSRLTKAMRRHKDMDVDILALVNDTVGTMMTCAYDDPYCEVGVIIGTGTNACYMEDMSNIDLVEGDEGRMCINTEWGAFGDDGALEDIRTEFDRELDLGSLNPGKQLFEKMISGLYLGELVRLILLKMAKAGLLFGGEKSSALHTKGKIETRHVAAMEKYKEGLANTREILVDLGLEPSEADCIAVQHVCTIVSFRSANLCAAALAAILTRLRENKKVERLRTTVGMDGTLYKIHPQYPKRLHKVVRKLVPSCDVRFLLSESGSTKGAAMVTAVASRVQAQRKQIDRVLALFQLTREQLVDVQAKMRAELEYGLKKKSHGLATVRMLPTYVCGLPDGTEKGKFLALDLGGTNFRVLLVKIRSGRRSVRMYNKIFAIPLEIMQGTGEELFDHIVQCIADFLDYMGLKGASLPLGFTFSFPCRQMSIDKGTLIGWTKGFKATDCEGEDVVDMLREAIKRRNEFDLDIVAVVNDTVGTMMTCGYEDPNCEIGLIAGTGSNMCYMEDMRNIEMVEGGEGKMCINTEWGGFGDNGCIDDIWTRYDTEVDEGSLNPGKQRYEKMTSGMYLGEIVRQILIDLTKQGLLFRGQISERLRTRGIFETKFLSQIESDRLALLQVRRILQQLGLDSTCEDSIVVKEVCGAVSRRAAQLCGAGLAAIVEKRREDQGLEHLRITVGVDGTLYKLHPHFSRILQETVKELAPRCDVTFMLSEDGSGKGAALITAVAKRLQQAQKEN
#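 Material – in-house recombinant HK5 (HKDC1) enzyme · Quantity – HKDC1 at 5 µg/mL · Buffer or medium – pH 8.0 Tris buffer with 10 mM MgCl2 · Reagent – glucose with 1 mM ATP · Dosing – single 20 µM dose · Times – reaction time 90 min, room temperature, protected from light · Technique – resorufin fluorescence at 613 nm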
# Tb hexokinase: T. brucei hexokinase 1 inhibition | AID 1430 | hit rate 0.11% among 220,000 | recombinant TbHK1, G6PDH-coupled NADH A340 | inhibition, % at 10 µM;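 active means inhibition of 50% or more in the single-dose primary screen; inactive means inhibition below 50%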
# G6PDH counter: inhibits Leuconostoc G6PDH, flagging false hits in G6PDH-based assays; inhibition, % at 5 µM; Purified L. mesenteroides G6PDH, diaphorase/resazurin coupled fluorescence, 45 min; hit rate 0.12% among 200,000; in the data active means inhibition above about 50%
# PfG6PD inh: PfG6PD (Plasmodium falciparum) enzyme inhibition; PfGluPho enzyme, NADPH resazurin-diaphorase fluorescence; inhibition, % at 20 µM; hit rate 0.78% among 350,000; AID 504690;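 active means inhibition reaching at least a set limit at 20 µM in the primary screen, cut at about 59% in these data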
# Diaphorase inh: counter-screen for diaphorase-based assays: diaphorase inhibitors and chemical oxidizers | diaphorase resazurin-to-resorufin fluorescence, NADH, 16 min; bacterial (C. kluyveri) enzyme, not human | inhibition, % at 20 µM | hit rate 0.69% among 190,000;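 active means primary screen inhibition at 20 µM above a set limit, cut at about 50% in these data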
#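 Assay system: diaphorase enzyme from Clostridium kluyveri; Input: enzyme working solution with 0.14 U/mL diaphorase; Timing: 16 min at room temperature; Technique: resorufin fluorescence, excitation 544 nm, emission 590 nm; Benchmarks: positive control minus NADH, DMSO neutral control.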
# HKDC1 act conf2: HKDC1 (human) activation, single-dose confirmed; inhibition, % at 20 µM; hit rate 14% among 740; shares compounds with HKDC1 inh; AID 504708; recombinant HKDC1, G6PDH/diaphorase resazurin fluorescence; active compounds read low;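 active means inhibition at or below a set negative limit, negative inhibition meaning the enzyme was activated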
# Hits are given with their value; i = inactive; nt = no result given.
SMILES,HKDC1 inh,Tb hexokinase,G6PDH counter,PfG6PD inh,Diaphorase inh,HKDC1 act conf2
NCCC(=O)N1c2ccccc2Sc2ccccc21,i,nt,nt,i,nt,nt
Cc1ccc(Sc2ccc(/C=C3/C(=O)NN(c4ccccc4)C3=O)o2)cc1,35.1,i,nt,i,nt,i
CS(=O)(=O)Nc1ccccc1NS(C)(=O)=O,i,i,nt,i,nt,nt
O=S(=O)(Nc1cc(Sc2cccc3cccnc23)c(O)c2ccccc12)c1ccccc1,nt,i,i,nt,i,nt
O=C(O)c1ccc(N=NN2CCCCC2)cc1,i,i,i,i,nt,nt
C=CC1=C(C(=O)O)N2C(=O)C(NC(=O)Cc3ccccc3)C2SC1 (centres undefined),40.2,i,i,i,i,i
O=C1CCN(S(=O)(=O)c2ccc(Cl)cc2)CCN1,i,i,nt,i,nt,nt
CCOC(=O)N1CCC(NC(=O)C2CCN(C(=O)c3cc4oc(C)cc4n3Cc3c(F)cccc3Cl)CC2)CC1,i,i,i,i,i,nt
O=C(CN1CCc2ccccc2C1)NCC(=O)Nc1ccc(F)cc1,i,i,i,i,i,nt
COC(=O)c1ccccc1Nc1ccccc1,i,i,i,i,i,nt
O=C1NN(c2ccccc2)C(=O)/C1=C/c1ccc(Sc2ccc(Cl)cc2)o1,41.8,i,nt,i,nt,i
O=C(N/N=C/c1ccc(O)cc1O)/C(=C/c1ccccc1)CCO,i,i,i,i,i,i
Cc1ccc(NCc2ccccc2O)cc1,i,i,i,i,i,nt
COc1ccc(NC(=S)NN2CCN(C)CC2)cc1OC,i,i,i,i,i,nt
COc1ccccc1C(=O)Nc1cc(Cl)ccc1O,i,i,i,i,i,nt
Cc1cccc(NC(=O)CN2C(=O)N/C(=C/c3ccc(C)o3)C2=O)c1,i,i,i,i,i,nt
N#CC(C#N)=Cc1cc2ccccc2nc1N1CCCCC1,37.9,i,i,i,i,i
O=[N+]([O-])c1ccc(NN=Cc2cccc3ccccc23)nc1,i,nt,nt,i,nt,nt
O=C(COc1ccccc1/C=C\c1[nH]c(=O)[nH]c(=O)c1[N+](=O)[O-])Nc1ccccc1,39.6,i,i,i,i,i
NC1=C(Cl)C(=O)c2ccc(S(N)(=O)=O)cc2C1=O,i,nt,nt,i,nt,-42.9
CCOC(=O)c1cc(-c2ccc(/C=C3/C(=O)N(c4ccc(C(=O)O)cc4)N=C3C)o2)ccc1Cl,42.5,nt,nt,i,nt,i
CC(=NNC(=S)N1CCCCC1)c1cccc(C)n1,i,nt,nt,i,nt,-39.6
O=C(O)c1cc(N2N=C(C(F)(F)F)/C(=C/C=C/c3ccco3)C2=O)ccc1Cl,46.4,i,i,i,56.0,i
COc1ccccc1Cn1c(C)nc2ccccc21,i,i,nt,i,nt,nt
CCCCC[C@H](O)/C=C/[C@@H]1[C@@H](C/C=C\CCCC(=O)OC)[C@@H](O)C[C@H]1O,77.4,i,i,i,i,i
SMILES,HKDC1 inh,Tb hexokinase,G6PDH counter,PfG6PD inh,Diaphorase inh,HKDC1 act conf2
CCOC(=O)C(C(=O)OCC)c1cc(Br)c2noc3c2c1C(=O)c1ccccc1-3,53.8,i,56.3,83.7,62.3,i
CC(C)COc1ccc(C(=O)Nc2sc3c(c2C(=O)O)CC(C)(C)OC3)cc1,i,i,i,i,i,nt
Nc1nc(-c2cccc(Br)c2)cs1,i,i,i,i,i,-40.6
Cc1cccc2cc3c(N)c(C#N)sc3nc12,i,i,i,i,i,nt
COc1cc(/C=C2/C(=O)NN(c3ccc(Cl)c(Cl)c3)C2=O)cc([N+](=O)[O-])c1O,49.6,nt,nt,i,nt,i
CC(C)CN(C(=O)CN(C)CC(=O)Nc1ccccc1C#N)c1c(N)n(CC(C)C)c(=O)[nH]c1=O,i,nt,nt,i,nt,nt
CCCCCCCCCC(=O)NNC(=O)c1c(O)c2ccccc2n(CC)c1=O,i,i,i,i,i,i
N#CCSc1nc(Nc2ccc3c(c2)OCO3)c2ccccc2n1,i,i,i,i,i,nt
Cc1ccc(C)c(S(=O)(=O)Nc2cc(SCC(=O)O)c(O)c3ccccc23)c1,63.4,i,i,103.7,i,i
COc1ccc(-c2csc(/C(C#N)=C\c3ccc(O)c([N+](=O)[O-])c3)n2)cc1OC,i,i,nt,i,nt,nt
CCN(CC)c1ccc2c(c1)oc(=O)c1c(Cl)cc(=O)oc12,48.6,i,i,i,i,i
COc1ccc(C2=NNC(=Nc3cc(S(=O)(=O)N(C)C)ccc3C)SC2)c(OC)c1,i,i,nt,i,nt,-119.7
COC(=O)c1c(NC(C)=O)sc(Cc2ccccc2)c1C,i,i,i,i,i,-37.8
Cc1cc(C(=O)N=Nc2c(O)n(C(C)C)c3ccccc23)n[nH]1,40.0,i,i,i,54.0,i
O=C(O)c1ccccc1-c1c2cc(I)c(=O)c(I)c-2oc2c(I)c(O)c(I)cc12,68.6,nt,nt,i,nt,i
Cc1onc(-c2ccccc2Cl)c1C(=O)NCc1cccnc1,i,i,i,i,i,nt
COc1cc(C2c3c([nH]c(=O)[nH]c3=O)Nc3ccc4ccccc4c32)cc(OC)c1OC (centres undefined),37.5,i,i,i,53.3,i
COc1cccc(NC(=O)C(OC(=O)c2ccc([N+](=O)[O-])o2)c2ccccc2)c1 (centres undefined),i,i,i,i,i,nt
CCCC(NC(=O)Cc1c(C)c2cc3c(C)c(C)oc3c(C)c2oc1=O)C(=O)N[C@@H](Cc1ccccc1)C(=O)O (some centres undefined),52.0,nt,nt,i,nt,i
N#CCCCn1c(-c2ccccc2)noc1=O,i,i,i,i,i,nt
CCCc1nc2sc3c(=O)n(N)cnc3c2c2c1COC(C)(C)C2,nt,i,i,nt,i,nt
COc1cccc(-c2nnc3sc(-c4ccccc4)nn23)c1,i,i,i,i,i,nt
COc1cc(C(=O)NC(C)c2cccc3ccccc23)cc(OC)c1OC (centres undefined),i,nt,nt,i,nt,nt
CCOC(=O)/C(C#N)=C/c1cc2ccccc2nc1N1CCOCC1,i,i,i,i,i,nt
COc1cccc2c1C(=O)C=C(C)C2=O,i,i,54.2,i,i,i
SMILES,HKDC1 inh,Tb hexokinase,G6PDH counter,PfG6PD inh,Diaphorase inh,HKDC1 act conf2
O=C(NNC(=O)C1CCN(S(=O)(=O)c2c(Cl)cccc2Cl)CC1)c1ccccc1O,i,nt,nt,i,nt,nt
COCCNc1ccc([N+](=O)[O-])cc1C(=O)Nc1cccc(C)n1,i,i,i,i,i,i
COC1(NS(=O)(=O)c2ccc(Br)cc2)C(C)=CC(=O)C=C1C,49.6,i,i,i,51.7,i
CS(=O)(=O)N(CC(=O)N1CCCC1)c1cccc(C(F)(F)F)c1,nt,nt,nt,i,nt,nt
CCCCNc1cc(=O)n(C)c(=O)n1C,i,i,i,i,i,nt
Cc1ccc(/C=C/c2nc3sc(C(=O)O)c(C)c3c(=O)[nH]2)cc1[N+](=O)[O-],47.2,nt,nt,i,nt,i
